Assay results reported in ChEMBL document CHEMBL3865797, “Design, synthesis and biological evaluation of berberine-benzimidazole hybrids as new type of potentially DNA-targeting antimicrobial agents” (Eur J Med Chem, 2016).
In brackets after ≈: the same amount, converted by molar mass.

Columns and labels:
Salmonella typhi = experiment: Antibacterial activity against Salmonella typhi measured after 24 hrs by two-fold serial dilution method; type: functional, Salmonella enterica subsp. enterica serovar Typhi; conditions: Salmonella enterica
Procedure, shortened: (§1)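 Two-fold serial dilution in 96-well microtest plates following NCCLS guidance (micro broth dilution). Chloromycin and norfloxacin serve as positive controls. MIC is reported in µg/mL.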

Aspergillus flavus = experiment: Antifungal activity against Aspergillus flavus measured after 24 hrs by two-fold serial dilution method; type: functional
Procedure, shortened: (§2)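 MIC by two-fold serial broth microdilution in 96-well plates, following NCCLS recommendations. Chloromycin, norfloxacin and fluconazole serve as reference drugs. The MIC is read as the lowest concentration that inhibits growth, in µg/mL.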

Staphylococcus aureus [1] = experiment: Antibacterial activity against methicillin-resistant Staphylococcus aureus N315 measured after 24 hrs by two-fold serial dilution method; type: functional; conditions: N315, 24 h; procedure, shortened: as §1
[2] = Antifungal activity against Candida utilis measured after 24 hrs by two-fold serial dilution method; type: functional; conditions: Cyberlindnera jadinii; procedure, shortened: as §2
Pseudomonas aeruginosa = experiment: Antibacterial activity against Pseudomonas aeruginosa measured after 24 hrs by two-fold serial dilution method; type: functional; procedure, shortened: as §2
Bacillus subtilis = experiment: Antibacterial activity against Bacillus subtilis measured after 24 hrs by two-fold serial dilution method; type: functional; procedure, shortened: as §2
Proteus vulgaris = experiment: Antibacterial activity against Bacillus proteus ATCC 13315 measured after 24 hrs by two-fold serial dilution method; type: functional; conditions: ATCC 13315, 24 h; procedure, shortened: as §2
Micrococcus luteus = experiment: Antibacterial activity against Micrococcus luteus ATCC 4698 measured after 24 hrs by two-fold serial dilution method; type: functional; conditions: NCTC 2665, 24 h; procedure, shortened: as §2
Escherichia coli = experiment: Antibacterial activity against Escherichia coli JM109 measured after 24 hrs by two-fold serial dilution method; type: functional; conditions: JM109, 24 h; procedure, shortened: as §2
Candida albicans = experiment: Antifungal activity against Candida albicans ATCC 76615 measured after 24 hrs by two-fold serial dilution method; type: functional; conditions: ATCC 76615, 24 h; procedure, shortened: as §2
[3] = Antifungal activity against Saccharomyces cerevisiae measured after 24 hrs by two-fold serial dilution method; type: functional; procedure, shortened: as §2
Staphylococcus aureus [4] = experiment: Antibacterial activity against Staphylococcus aureus ATCC 25923 measured after 24 hrs by two-fold serial dilution method; type: functional; conditions: ATCC 25923, 24 h; procedure, shortened: as §2

Row | SMILES | MIC (Salmonella typhi) [µg/mL] | MIC80 (Aspergillus flavus) [µg/mL] | MIC (Staphylococcus aureus [1]) [µg/mL] | MIC80 [2] [µg/mL] | MIC (Pseudomonas aeruginosa) [µg/mL] | MIC (Bacillus subtilis) [µg/mL] | MIC (Proteus vulgaris) [µg/mL] | MIC (Micrococcus luteus) [µg/mL] | MIC (Escherichia coli) [µg/mL] | MIC80 (Candida albicans) [µg/mL] | MIC80 [3] [µg/mL] | MIC (Staphylococcus aureus [4]) [µg/mL]
1 | CCCCCn1c(COc2c(OC)ccc3cc4[n+](cc23)CCc2cc3c(cc2-4)OCO3)nc2ccccc21.[Cl-] | 4 | 16 | 16 | 8 | 64 | 32 | 128 | 32 | 128 | 32 | 512 | 64
2 | COc1ccc2cc3[n+](cc2c1OCc1nc2ccccc2[nH]1)CCc1cc2c(cc1-3)OCO2.[Cl-] | 16 | 32 | 256 | 64 | 256 | 512 | 256 | 32 | 512 | 256 | 512 | 512
3 | COc1ccc2cc3[n+](cc2c1OCc1nc2ccccc2n1Cc1ccccc1F)CCc1cc2c(cc1-3)OCO2.[Cl-] | 4 | 8 | 512 | 4 | 512 | 256 | 128 | 8 | 128 | 512 | 128 | 2
4 | COc1ccc2cc3[n+](cc2c1OCc1nc2ccccc2n1Cc1ccc(Cl)cc1)CCc1cc2c(cc1-3)OCO2.[Cl-] | 2 | 4 | 512 | 4 | 512 | 512 | 8 | 8 | 2 | 512 | 512 | 32
5 | CCCCCCCCCCCCCCCCn1c(COc2c(OC)ccc3cc4[n+](cc23)CCc2cc3c(cc2-4)OCO3)nc2ccccc21.[Cl-] | 128 | 128 | 256 | 128 | 128 | 512 | 512 | 128 | 64 | 64 | 512 | 256
6 | COc1ccc2cc3[n+](cc2c1OCc1nc2ccccc2n1Cc1cccc(Cl)c1)CCc1cc2c(cc1-3)OCO2.[Cl-] | 256 | 32 | 512 | 16 | 256 | 512 | 128 | 16 | 512 | 512 | 512 | 512
7 | CCCCCCCCCCn1c(COc2c(OC)ccc3cc4[n+](cc23)CCc2cc3c(cc2-4)OCO3)nc2ccccc21.[Cl-] | 2 | 8 | 16 | 8 | 16 | 32 | 512 | 32 | 32 | 8 | 512 | 16
8 | CCn1cc(C(=O)O)c(=O)c2cc(F)c(N3CCNCC3)cc21 [NORFLOXACIN] | 4 (≈ 12.5 µM) | – | 8 (≈ 25.1 µM) | – | 16 (≈ 50.1 µM) | 4 (≈ 12.5 µM) | 8 (≈ 25.1 µM) | 2 (≈ 6.26 µM) | 1 (≈ 3.13 µM) | – | – | 2 (≈ 6.26 µM)
9 | COc1ccc2cc3[n+](cc2c1OCc1nc2ccc(Cl)cc2[nH]1)CCc1cc2c(cc1-3)OCO2.[Cl-] | 64 | 32 | 256 | 256 | 512 | 512 | 32 | 128 | 512 | 512 | 512 | 64
10 | OC(Cn1cncn1)(Cn1cncn1)c1ccc(F)cc1F [FLUCONAZOLE] | – | 256 (≈ 836 µM) | – | 8 (≈ 26.1 µM) | – | – | – | – | – | 1 (≈ 3.27 µM) | 16 (≈ 52.2 µM) | –
11 | O=C(N[C@H](CO)[C@H](O)c1ccc([N+](=O)[O-])cc1)C(Cl)Cl [CHLORAMPHENICOL] | 32 (≈ 99 µM) | – | 16 (≈ 49.5 µM) | – | 32 (≈ 99 µM) | 32 (≈ 99 µM) | 32 (≈ 99 µM) | 8 (≈ 24.8 µM) | 32 (≈ 99 µM) | – | – | 16 (≈ 49.5 µM)
